# Bioassay records from PubChem.
# SENP8 block-1 = blocks human SENP8 cleavage of Nedd8 substrate. recombinant SENP8, Nedd8 substrate fluorescence. inhibition, % at 20 µM. AID 602440. actives 0.64% (n = 360,000). Q96LD8; in the data active means inhibition mostly above about 40%, no sharp cut-off; inactive means mostly below about 27%
# Apaf-1 inh = blocks human Apaf-1 apoptosome activity. actives 0.71% (n = 330,000). AID 489030. reconstituted apoptosome caspase-3 activity, DEVD-Rh110 fluorescence. inhibition, % at 20 µM; active means inhibition of at least 40% at 20 µM;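 further: plate controls were DMSO wells for no effect and DEVD-CHO caspase inhibitor wells for full effect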
# Target sequence (O14727 whole entry, looked up): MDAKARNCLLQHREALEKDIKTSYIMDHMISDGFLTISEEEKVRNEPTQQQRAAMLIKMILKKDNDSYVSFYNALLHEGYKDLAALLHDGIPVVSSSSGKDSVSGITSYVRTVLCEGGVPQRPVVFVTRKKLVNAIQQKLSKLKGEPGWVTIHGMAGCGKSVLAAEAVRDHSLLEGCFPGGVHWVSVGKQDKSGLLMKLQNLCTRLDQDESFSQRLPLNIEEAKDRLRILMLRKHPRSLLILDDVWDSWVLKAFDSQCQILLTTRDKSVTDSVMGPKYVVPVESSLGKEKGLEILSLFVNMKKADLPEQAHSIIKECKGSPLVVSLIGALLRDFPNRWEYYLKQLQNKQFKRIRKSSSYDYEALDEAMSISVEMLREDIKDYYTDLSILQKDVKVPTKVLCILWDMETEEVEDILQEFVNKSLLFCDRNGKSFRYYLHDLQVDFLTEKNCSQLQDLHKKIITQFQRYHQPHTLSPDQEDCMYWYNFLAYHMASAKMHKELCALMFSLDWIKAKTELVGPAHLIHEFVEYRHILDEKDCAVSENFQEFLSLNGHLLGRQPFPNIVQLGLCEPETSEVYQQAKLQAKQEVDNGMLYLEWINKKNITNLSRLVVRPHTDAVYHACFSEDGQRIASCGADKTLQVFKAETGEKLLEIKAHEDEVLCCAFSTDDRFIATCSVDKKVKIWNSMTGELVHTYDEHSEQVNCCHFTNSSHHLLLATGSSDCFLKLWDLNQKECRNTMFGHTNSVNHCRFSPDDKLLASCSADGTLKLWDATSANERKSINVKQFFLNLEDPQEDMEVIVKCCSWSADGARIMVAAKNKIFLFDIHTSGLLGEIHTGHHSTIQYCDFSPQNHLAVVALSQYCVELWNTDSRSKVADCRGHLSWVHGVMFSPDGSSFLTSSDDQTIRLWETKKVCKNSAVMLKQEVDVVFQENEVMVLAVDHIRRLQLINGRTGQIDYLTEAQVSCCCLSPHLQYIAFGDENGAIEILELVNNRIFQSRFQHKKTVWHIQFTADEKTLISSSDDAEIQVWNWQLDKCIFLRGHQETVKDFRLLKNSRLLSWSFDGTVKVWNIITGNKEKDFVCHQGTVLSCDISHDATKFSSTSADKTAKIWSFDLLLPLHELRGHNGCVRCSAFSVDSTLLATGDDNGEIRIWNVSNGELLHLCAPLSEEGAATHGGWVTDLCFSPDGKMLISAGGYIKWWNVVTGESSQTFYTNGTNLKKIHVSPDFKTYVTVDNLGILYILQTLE
#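 Material: reconstituted apoptosome with Apaf-1, cytochrome c, caspase-9, procaspase-3, dATP. Technique: Rh110 fluorescence intensity. Buffer or medium: pH 7.5 Hepes buffer with CHAPS, BSA, DTT. Times: 30 min plus 50 min, RT.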
# SENP7 block = blocks the human protease SENP7 | AID 434973 | actives 1.5% (n = 330,000) | inhibition, % at 5 µM | recombinant SENP7, Z-RLRGG-aminoluciferin luminescence, 40 min;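 active means inhibition above about 50% at the single test dose, limit read from the data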;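 further: plate controls were DMSO with enzyme for no effect and no enzyme buffer wells for full effect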
# SENP6 inh = SENP6 protease inhibition; Q9GZR1; Recombinant SENP6 catalytic domain, aminoluciferin luminescence; inhibition, % at 10 µM; actives 1.8% (n = 330,000); AID 2599;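 active means inhibition above about 50% at the single tested dose, limit read from the data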;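 further: plate controls were DMSO wells with enzyme for no effect and DMSO wells lacking enzyme for full effect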
# SENP8 block-2 = SENP8 protease inhibition. Q96LD8. actives 1.2% (n = 330,000). inhibition, % at 10 µM. purified SENP8, Z-RLRGG-aminoluciferin cleavage, luminescence. AID 2540; in the data active means inhibition above about 50%
# UBC13 polyUb = blocks human UBC13 polyubiquitin chain formation; TR-FRET; inhibition, % at 20 µM; actives 0.47% (n = 330,000); in the data active means inhibition above about 45%, passing the limit was not always enough; inconclusive means no clear call, values can overlap the other calls
# Casp3 counter = counter-screen for UBC13 inhibitors: human caspase-3 inhibition; shares compounds with UBC13 polyUb; Recombinant caspase-3, Caspase-Glo 3/7 luminescence, 60 min; inhibition, % at 20 µM; actives 4% (n = 1,400); AID 488856;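 active means mean inhibition across replicates above about 26%, limit read from the data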;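 further: plate controls were DMSO with caspase-3 for no effect and DMSO wells lacking enzyme for full effect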
# UBC13 conf = human UBC13 polyubiquitin inhibition, confirmed | shares compounds with UBC13 polyUb | UBC13 polyubiquitination, TR-FRET, biochemical | inhibition, % at 10 µM | actives 68% (n = 1,400) | AID 488859; in the data active means inhibition above about 45%; inconclusive means no clear call, values can overlap the other calls
# Starred values were filed as active, the others as inactive; ? = inconclusive; / = no result shown. In the library only some 3% were active in any assay of this set; here they are far more common.
SMILES,SENP8 block-1,Apaf-1 inh,SENP7 block,SENP6 inh,SENP8 block-2,UBC13 polyUb,Casp3 counter,UBC13 conf
CCOC(=O)/C=C/C(=O)OCC(=O)N1CCN(C(=O)c2ccco2)CC1,11,-8,-12,5,1,-5,/,/
CC(=O)N1c2ccccc2N2C(c3c(C)c(C)cc(C)c3C)=NON12,16,/,/,/,/,/,/,/
Cc1ccc(NS(=O)(=O)c2ccc(Br)s2)cc1S(=O)(=O)N1CCOCC1,1,5,6,8,0,-2,/,/
CSc1nccc(Nc2ccccc2)c1C#N,-26,-8,-1,-5,-11,47*,-1,?
CCCCc1ccc(S(=O)(=O)NC2CCS(=O)(=O)C2)cc1 (centres undefined),8,-12,5,0,6,-12,/,/
COc1ccc(OCc2nc3c4cc(OC)c(OC)cc4nc(=S)n3[nH]2)cc1,-7,-7,3,-29,-4,59*,4,44
CCOc1cc(NC(=S)NCCCN2CCOCC2)c(OCC)cc1NC(=O)c1cccs1,14,16,8,-4,-9,-4,/,/
CN(C)CCN(C)c1cc2c(c3c1ccn3C)C1CCC2O1 (centres undefined),-162,/,/,/,/,/,/,/
CC(=O)NC(c1cccs1)c1cc(Cl)c2ccccc2c1O (centres undefined),-492,8,-5,0,10,71*,-2,58*
O=C(O)COc1ccc(=O)n(-c2ccccc2)n1,25,7,10,0,-2,-11,/,/
COc1cc2c(cc1NC(=O)c1ccc3c(c1)OCO3)oc1ccccc12,-83,-7,4,5,-4,14,/,/
COc1cccc2c1Oc1ncccc1N(C(=O)CCC(=O)NCc1cccc(C)c1)C2,10,-17,2,-6,7,-7,/,/
CCOc1ncccc1C(=O)NNC(=O)c1csc(N2CCOCC2)n1,10,-6,-2,1,7,0,/,/
CC(=O)Nc1nc2c(F)cccc2s1,-2,-1,0,-4,3,-2,/,/
C=CCCCCCCCCC(=O)N1CCN(c2cc3c(cc2F)c(=O)c(C(=O)O)cn3CC)CC1,-284,13,1,-16,-15,47*,-2,16
O=C(/C=C/c1ccccc1[N+](=O)[O-])NC1CCCC1,12,-1,-5,-3,-10,-14,/,/
COc1ccnc2c1c(=O)n(Cc1ccc(F)cc1)c(=O)n2C,-22,-11,6,8,0,57*,0,67*
NNC(=O)c1ccc(CN2C(=O)c3cccc4cccc2c34)cc1,-355,18,-8,-5,-13,96*,2,108*
CCOC(=O)C1CCCN(C(=O)c2cc(Nc3ccc(OC)cc3)nc3ccccc23)C1 (centres undefined),5,19,6,-7,-3,5,/,/
CCC(=O)OC1(C(C)=O)CCC2C3CCC4=CC(=O)CCC4(C)C3CCC21C (centres undefined),17,/,/,/,/,/,/,/
Cc1cccc(N2CCN(c3ccc4cc(S(=O)(=O)N5CCCCC5)ccc4n3)CC2)c1C,-411,-9,-5,3,-5,52*,-1,?
CC[C@H](CO)Nc1nc(Nc2cccc(Cl)c2)c2ncn(C(C)C)c2n1,-185,19,2,-16,0,77*,-2,67*
Cc1ccc2c(n1)CC(C)(C)CC2=O,18,-1,4,-2,3,47*,-2,10
COc1cccc(NC(=O)CSc2nc3ccccc3c(=O)n2CCCC(=O)NCCCN2CCOCC2)c1,18,-1,1,-21,-2,61*,-3,79*
O=C1/C(=C/C=C/c2ccco2)SC(=S)N1NS(=O)(=O)c1ccccc1,13,27,2,-19,-5,51*,3,2
SMILES,SENP8 block-1,Apaf-1 inh,SENP7 block,SENP6 inh,SENP8 block-2,UBC13 polyUb,Casp3 counter,UBC13 conf
Cc1ccc2nc(SCC(=O)Nc3ccc4c(c3)OCO4)nc(=O)n2c1,28,-1,5,-25,-10,-8,/,/
O=C(NC1=NCCS1)c1ccccc1OCc1ccc(F)cc1,9,1,14,12,-2,-1,/,/
Oc1c(C(c2cccs2)N2CCN(c3cccc(Cl)c3)CC2)sc2ncnn12 (centres undefined),20,13,10,-15,-15,53*,-3,7
COCOc1cccc(CN2CCC(C)(Oc3cccc(OC)c3)C2)c1 (centres undefined),2,/,/,/,/,/,/,/
O=C1C(=Cc2ccc(F)cc2)Cc2ccccc21,20,/,/,/,/,/,/,/
Cc1ccccc1OCC(O)CN1CCN(CCN2C(=O)c3cccc4cccc(c34)C2=O)CC1 (centres undefined),-6,23,5,-6,-5,50*,0,76*
COc1ccc(-c2cc3c(=O)n(CC(=O)NCCCN4CCC(N5CCCCC5)CC4)nc(C)n3n2)cc1,-123,35,2,9,4,71*,-1,34
O=[N+]([O-])c1c(-c2cn[nH]c2)n[nH]c1-c1cn[nH]c1,10,-11,0,-9,1,56*,4,53*
COc1cc(OC)c2c(-c3ccccc3)cc(=O)oc2c1C(CCN1CCCC1)c1ccc2c(c1)OCO2 (centres undefined),-53,49*,-4,-6,-2,52*,3,32
O=[N+]([O-])c1ccc(NN=Cc2cccc([N+](=O)[O-])c2)cc1,-8,/,/,/,/,/,/,/
CC(C)=CCc1c(O)cc(O)c2c(=O)c(O[C@@H]3O[C@@H](C)[C@H](O)[C@@H](O)[C@H]3O)c(-c3ccc(O)cc3)oc12,24,10,2,-21,-7,86*,-4,78*
COc1ccc(NC(=O)CSc2nc3c(sc4ccccc43)c(=O)n2CCCN2CCCC2)cc1,-231,35,-5,-2,8,50*,-2,54*
NC(=O)NC(CC(=O)NNC(=O)c1ccccn1)c1ccccc1Cl (centres undefined),6,-7,7,-3,0,80*,8,82*
CC1Oc2ccccc2C(=O)N(CC(=O)c2ccc3c(c2)OCCO3)C1=O (centres undefined),8,1,6,28,6,-2,/,/
C=CCc1ccccc1OCC(O)CN1CCN(CCN2C(=O)c3cccc4cccc(c34)C2=O)CC1 (centres undefined),11,18,10,-5,-7,59*,-4,97*
CC1(C(=O)NS(=O)(=O)C2CC2)CCCN(C(=O)c2ccccc2OC(F)(F)F)C1 (centres undefined),12,/,/,/,/,/,/,/
